The results in this text go back to ChEMBL document CHEMBL1124476, “1-(2-aminoethyl)-6-aryl-4H- [1,2,4]triazolo[4,3-a][1,4]benzodiazepines with diuretic and natriuretic activity” (J Med Chem, 1989).

The subject of series [1] is Rattus norvegicus. The series can be described thus: Mean excretion of chloride in conscious rats at a dose of 3.0 mg/kg given orally. The series is classed as ADME, organism-based. Conditions: in vivo, po. Details: dose 3 mg/kg, route oral. In outline: (§1)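 Secondary dose-response in male Sprague-Dawley rats (~160 g), fasted and hydrated as in the primary screen. Oral gavage at 0.3-100 mg/kg in 25 mL/kg saline/0.5% CMC, three cages of two rats per dose. Urine collected 5 h; Na, K, Cl, HCO3 measured. Values are mean excretion (mequiv), compared with controls at P < 0.05.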

The species named for series [2] is Rattus norvegicus. As to the kind of experiment: […]. Details: dose 10 mg/kg, route oral. It counts as ADME, organism-based, Urine. Conditions: in vivo, po, 10 mg/kg. In short, it runs like this: (§2)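 Male Sprague-Dawley rats, about 160 g, fasted 24 h and water withheld 1 1/2 h beforehand; food and water withheld during the test. Dosing by gavage with 25 mL/kg 0.9% saline containing 0.5% (carboxymethyl)cellulose, agent dissolved or suspended. Three cages of two rats each per dose, held in metabolism cages. Urine collected over 5 h. Volume given in mL, Na+ in mequiv. Significance versus control at P < 0.05.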

Series [3] relates to Rattus norvegicus. The series can be described thus: Mean excretion of potassium in conscious rats at a dose of 100 mg/kg given orally. It counts as ADME, organism-based. Details: dose 100 mg/kg, route oral. As to conditions: in vivo, po. In outline:
as §1

In series [4] the test system is Rattus norvegicus. The series can be described thus: Mean excretion of […] in conscious rats at a dose of 1.0 mg/kg given orally. Conditions: in vivo, po. Details: dose 1 mg/kg, route oral. It counts as ADME, organism-based. In short, it runs like this:
as §2

In series [5] the test system is Rattus norvegicus. The series can be described thus: Mean excretion of sodium in conscious rats at a dose of 0.3 mg/kg given orally. The series is classed as ADME, organism-based. Details: dose 0.3 mg/kg, route oral. As to conditions: in vivo, po. In short, it runs like this:
as §2

Series [6] can be described thus: Diuretic activity at 40 mg/kg (screening dose-68.7 umol/kg) in […] in a one stage experiment; T/C = urine vol of treated rats / urine vol of control rats. It counts as functional. In outline: (§3)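 40 mg/kg given by gavage in 25 mL/kg 0.9% saline with 0.5% (carboxymethyl)cellulose. Four rats per agent, two per metabolism cage; 20 controls; 5 h urine. T/C = treated/control urine volume. Stage-1 T/C of 1.66 or more leads to stage 2; product T/C1·T/C2 of 3.34 or more counts as active.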

Series [7] deals with Rattus norvegicus. As to the kind of experiment: Mean excretion of potassium in conscious rats at a dose of 30 mg/kg given orally. It counts as ADME, organism-based. On the set-up: dose 30 mg/kg, route oral. As to conditions: in vivo, po. In outline:
as §1

In series [8] the test system is Rattus norvegicus. As to the kind of experiment: Mean excretion of potassium in conscious rats at a dose of 0.3 mg/kg given orally. The series is classed as ADME, organism-based. Details: dose 0.3 mg/kg, route oral. Conditions: in vivo, po. In short, it runs like this: as §1
For series [9], the species on record is Rattus norvegicus. The series can be described thus: […]. The series is classed as ADME, organism-based, Urine. Details: dose 3 mg/kg, route oral. As to conditions: in vivo, po, 3 mg/kg. In short, it runs like this:
as §2

Series [10] has as its system Rattus norvegicus. As to the kind of experiment: Mean excretion of sodium in conscious rats at a dose of 100 mg/kg given orally. As to conditions: in vivo, po. The series is classed as ADME, organism-based. Details: dose 100 mg/kg, route oral. In short, it runs like this: as §2
The test system of series [11] is Rattus norvegicus. As to the kind of experiment: Mean excretion of chloride in conscious rats at a dose of 1.0 mg/kg given orally. The series is classed as ADME, organism-based. As to conditions: in vivo, po. Details: dose 1 mg/kg, route oral. In short, it runs like this: as §1
For series [12], the species on record is Rattus norvegicus. As to the kind of experiment: […]. The series is classed as ADME, organism-based, Urine. On the set-up: dose 30 mg/kg, route oral. Conditions: in vivo, po, 30 mg/kg. In outline: as §2
Series [13] has as its system Rattus norvegicus. As to the kind of experiment: Mean excretion of potassium in conscious rats at a dose of 3.0 mg/kg given orally. It counts as ADME, organism-based. Conditions: in vivo, po. Details: dose 3 mg/kg, route oral. In outline:
as §1

Series [14] relates to Rattus norvegicus. As to the kind of experiment: Mean excretion of potassium in conscious rats at a dose of 1.0 mg/kg given orally. Details: dose 1 mg/kg, route oral. Conditions: in vivo, po. It counts as ADME, organism-based. In short, it runs like this:
as §1

In series [15] the test system is Rattus norvegicus. As to the kind of experiment: Mean excretion of chloride in conscious rats at a dose of 10 mg/kg given orally. It counts as ADME, organism-based. Details: dose 10 mg/kg, route oral. Conditions: in vivo, po. In short, it runs like this: as §1
Series [16] is filed under the species Rattus norvegicus. The series can be described thus: […]. It counts as ADME, organism-based, Urine. On the set-up: dose 0.3 mg/kg, route oral. Conditions: in vivo, po, 0.3 mg/kg. In short, it runs like this: (§4)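 Dose-response test in male Sprague-Dawley rats of about 160 g, fasted 24 h, with water withheld 1½ h before and during the test. Each rat got a single gavage of 25 mL/kg 0.9% saline with 0.5% carboxymethylcellulose carrying the agent (0.3–100 mg/kg range). Rats were housed two per metabolism cage, and urine was collected for 5 h. Mean urine volume (mL) was compared with controls (P < 0.05).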

Series [17] has as its system Rattus norvegicus. The series can be described thus: Mean excretion of potassium in conscious rats at a dose of 10 mg/kg given orally. It counts as ADME, organism-based. Details: dose 10 mg/kg, route oral. As to conditions: in vivo, po. In outline:
as §1

The test system of series [18] is Rattus norvegicus. The series can be described thus: Mean excretion of sodium in conscious rats at a dose of 3.0 mg/kg given orally. It counts as ADME, organism-based. Details: dose 3 mg/kg, route oral. As to conditions: in vivo, po. In short, it runs like this: as §2
Series [19] is filed under the species Rattus norvegicus. As to the kind of experiment: […]. It counts as ADME, organism-based, Urine. On the set-up: dose 1 mg/kg, route oral. Conditions: in vivo, po, 1 mg/kg. In short, it runs like this:
as §4

Series [20] deals with Rattus norvegicus. As to the kind of experiment: Mean excretion of Cl- in conscious rats at a dose of 0.3 mg/kg given orally. On the set-up: dose 0.3 mg/kg, route oral. The series is classed as ADME, organism-based, Urine. As to conditions: in vivo, po. In outline:
as §4

Series [21] in a line: Diuretic activity at 40 mg/kg (screening dose-68.7 umol/kg) in […] in a two stage experiment; T/C1.2 = urine vol of treated rats / urine vol of control rats. It counts as functional. In outline: as §3
The subject of series [22] is Rattus norvegicus. As to the kind of experiment: Mean excretion of chloride in conscious rats at a dose of 30 mg/kg given orally. It counts as ADME, organism-based. Details: dose 30 mg/kg, route oral. As to conditions: in vivo, po. In outline: as §1
For series [23], the species on record is Rattus norvegicus. As to the kind of experiment: […]. On the set-up: dose 100 mg/kg, route oral. As to conditions: in vivo, po, 100 mg/kg. The series is classed as ADME, organism-based, Urine. In short, it runs like this:
as §2

The test system of series [24] is Rattus norvegicus. The series can be described thus: Mean excretion of sodium in conscious rats at a dose of 30 mg/kg given orally. It counts as ADME, organism-based. On the set-up: dose 30 mg/kg, route oral. Conditions: in vivo, po. In short, it runs like this: as §2
The test system of series [25] is Rattus norvegicus. The series can be described thus: Mean excretion of chloride in conscious rats at a dose of 100 mg/kg given orally. It counts as ADME, organism-based. On the set-up: dose 100 mg/kg, route oral. Conditions: in vivo, po. In short, it runs like this:
as §1

Series [26] relates to Rattus norvegicus. As to the kind of experiment: Mean excretion of sodium in conscious rats at a dose of 10 mg/kg given orally. The series is classed as ADME, organism-based. On the set-up: dose 10 mg/kg, route oral. As to conditions: in vivo, po. In short, it runs like this:
as §2

The nature of series [27]: Diuretic activity at 40 mg/kg (screening dose-73.8 umol/kg) in […] in a one stage experiment; T/C = urine vol of treated rats / urine vol of control rats. It counts as functional. In short, it runs like this:
as §3

The nature of series [28]: Diuretic activity at 40 mg/kg (screening dose-73.8 umol/kg) in […] in a two stage experiment; T/C1.2 = urine vol of treated rats / urine vol of control rats. It counts as functional. In short, it runs like this: as §3
Series [29] in a line: Diuretic activity at 40 mg/kg (screening dose-90.1 umol/kg) in […] in a one stage experiment; T/C = urine vol of treated rats / urine vol of control rats. It counts as functional. In outline: as §3

Turning to `CN(C)CCc1nnc2n1-c1ccc(Br)cc1C(c1ccccc1)=NC2`, the “Mean excretion of Cl-” value in [1] turned out to be 0.82 m equiv; in series [11] it was 0.65 m equiv; in [15] it was 0.74 m equiv; in series [20], 0.66 m equiv; in series [22] it was 0.94 m equiv; in [25], 1.42 m equiv. Moreover, the Mean urine volume is 5.9 mL in series [2]; 5.97 mL in series [9]; 8.44 mL in series [12]; 3.99 mL in [16]; 4.38 mL in [19]; 13 mL in series [23]. Further, the “Mean excretion of K+” value stood at 0.27 m equiv in [3]; 0.16 m equiv in series [7]; 0.25 m equiv in [8]; 0.23 m equiv in [13]; 0.23 m equiv in [14]; 0.21 m equiv in series [17]. Besides, the “Mean excretion of Na+” value is on record as 0.65 m equiv in [4]; 0.66 m equiv in [5]; 1.57 m equiv in series [10]; 0.78 m equiv in series [18]; 1 m equiv in [24]; 0.68 m equiv in series [26]. In addition, the “T/C 1” value in [6] is listed as 2.98. For the same molecule, the “T/C 1.2” value in series [21] was 7.84.

`I.NCC(c1ccccc1)c1nnc2n1-c1ccc(Cl)cc1C(c1ccccc1)=NC2` (stereo not drawn): the “Mean excretion of Cl-” value stood at 0.73 m equiv in [1]; 0.79 m equiv in series [11]; 1.09 m equiv in [15]; 0.81 m equiv in [20]; 1.72 m equiv in series [22]; 1.57 m equiv in series [25]. Further, the Mean urine volume was 6.21 mL in [2]; 3.92 mL in series [9]; 10.47 mL in series [12]; 4.34 mL in series [16]; 4.45 mL in series [19]; 8.43 mL in series [23]. In [27], the “T/C 1” value was determined as 2.53. For the same molecule, the “Mean excretion of K+” value was 0.27 m equiv in series [3]; 0.28 m equiv in series [7]; 0.28 m equiv in series [8]; 0.22 m equiv in [13]; 0.32 m equiv in series [14]; 0.27 m equiv in [17]. Besides, the “Mean excretion of Na+” value was determined as 0.76 m equiv in [4]; 0.77 m equiv in [5]; 1.63 m equiv in series [10]; 0.69 m equiv in series [18]; 2.01 m equiv in [24]; 1.08 m equiv in series [26]. In addition, the “T/C 1.2” value in series [28] amounted to 5.92.

`CN(C)CC(c1ccccc1)c1nnc2n1-c1ccccc1C(c1ccccc1)=NC2.Cl` (stereo not drawn): the “T/C 1” value in series [29] stood at 1.48.
